Runt-SMMHC FRET – blocks binding of human RUNX1 Runt domain to CBFb-SMMHC; Cerulean-Runt/Venus-CBFb-SMMHC FRET ratio 530/480, 1 h; AID 1434; 0.74% of 220,000 active; inhibition, % at 20 µM; Q01196+Q13951;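 active = mean inhibition across duplicate retests at 20 µM reaching about 50%, limit read from the data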;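 note: 0% = DMSO wells and 100% = wells with excess untagged CBFb-SMMHC; inhibitors lower the FRET ratio by blocking Runt binding to CBFb-SMMHC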
Target sequence (Q01196 whole entry, looked up, the tested form may be a part): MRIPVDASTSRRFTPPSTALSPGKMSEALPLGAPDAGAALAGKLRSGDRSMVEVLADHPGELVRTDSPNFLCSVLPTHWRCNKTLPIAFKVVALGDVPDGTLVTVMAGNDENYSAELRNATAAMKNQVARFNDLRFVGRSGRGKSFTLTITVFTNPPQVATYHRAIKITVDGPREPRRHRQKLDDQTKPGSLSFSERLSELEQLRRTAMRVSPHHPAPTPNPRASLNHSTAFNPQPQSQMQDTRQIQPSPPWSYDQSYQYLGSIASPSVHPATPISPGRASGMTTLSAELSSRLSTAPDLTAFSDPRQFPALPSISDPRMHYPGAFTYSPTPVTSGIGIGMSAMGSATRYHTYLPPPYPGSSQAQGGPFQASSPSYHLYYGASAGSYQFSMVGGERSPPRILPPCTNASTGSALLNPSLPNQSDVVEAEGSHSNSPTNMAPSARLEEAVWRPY
Target sequence (Q13951 whole entry, looked up, the tested form may be a part): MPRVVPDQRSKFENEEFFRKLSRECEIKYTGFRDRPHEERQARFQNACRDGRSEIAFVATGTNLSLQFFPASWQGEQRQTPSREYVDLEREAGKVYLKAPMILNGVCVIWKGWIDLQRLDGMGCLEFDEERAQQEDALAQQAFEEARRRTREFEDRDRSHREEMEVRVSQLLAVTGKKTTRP
Runt-CBFb FRET – inhibitors of human RUNX1 Runt domain binding to CBFb; Q01196+Q13951; Cerulean-Runt/Venus-CBFb FRET ratio 530/480, 1 h; inhibition, % at 20 µM; 0.46% of 220,000 active;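 active = inhibition over about 50% at 20 µM in the single-dose screen, limit read from the data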;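 note: 0% = DMSO wells and 100% = excess unlabeled CBFb competitor control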
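Measured by: fluorescence energy transfer, 422 nm excitation, 530/480 nm emission; Assay system: Cerulean-Runt domain; Medium: Tris pH 7.5 buffer with BSA; Measure: loss of energy transfer signal; Controls: 5 µM unlabeled CBFb as full-inhibition high control; Incubation: protein complex preformed 1 h, compound exposure 1 h, room temperature, dark.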
Hck Nef HTS – human Hck-Nef kinase inhibition; P08631; Recombinant Hck-YEEI plus Nef, Z-Lyte FRET kinase assay; inhibition, % at 20 µM; 0.68% of 220,000 active;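 active = Hck-Nef kinase inhibition above about 50%, limit read from the data; inactive = inhibition below that limit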;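 note: 0% = DMSO with Hck plus Nef and 100% = Hck alone without Nef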
RanGTP-Imp inh – disruptors of Ran-importin-beta complex formation – biochemical, FRET, CFP-Ran, YFP-importin-beta, homogeneous, primary screen | inhibition, % (concentration not given with the values) | AID 2216 | cell-free CFP-Ran/YFP-importin-beta FRET ratio | 1.1% of 300,000 active;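 active = more than half of the replicate wells show a fall in the fluorescence ratio signal beyond about 16%, limit read from the data, passing the limit was not always enough; inconclusive = exactly half of the replicate wells pass the set limit; inactive = fewer than half of replicates pass the limit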;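 note: 0% = DMSO wells and 100% = Ran loaded with GDP instead of GTP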
Starred values were filed as active, the others as inactive; ? = inconclusive; nt = no result shown; + = active, no number. Shown are actives, neighbours in structure and some others; about 1.8% of the full set was active somewhere.

SMILES	Runt-SMMHC FRET	Runt-CBFb FRET	Hck Nef HTS	RanGTP-Imp inh
CCC1=NN(C(=O)Cc2ccc([N+](=O)[O-])cc2)C(O)(c2ccncc2)C1 (configuration not stated)	-1.6	-1.6	16.1	17.6*
CC(Nc1ncnc2sccc12)c1ccccc1 (configuration not stated)	nt	nt	nt	27.8*
CCN1C(=O)/C(=C2\SC(=S)N(CCCOC)C2=O)c2ccccc21	-9.5	-14.0	0.0	3.7
CN1C=CC2=C(C#N)C(N)C(C#N)(C#N)[C@H](c3ccccc3)[C@H]2C1 (some centres not stated)	79.4*	66.4*	7.2	64.1*
COc1cc(C(=O)OCC(=O)c2cc(C)n(CC3CCCO3)c2C)ccc1OCC(=O)N1CCOCC1 (configuration not stated)	nt	nt	nt	1.8
Cc1nn(-c2ccccc2)c(N)c1C1(O)C(=O)N(C(C)C)c2ccccc21 (configuration not stated)	1.6	-0.9	4.5	-6.9
O=C(NCC1CCCO1)C(c1ccc(F)cc1)N(Cc1ccc2c(c1)OCO2)C(=O)c1ccc(CN2CCOCC2)o1 (configuration not stated)	2.5	0.0	12.2	1.8
NNc1nc(-c2ccccc2)c2cc(Br)ccc2n1	nt	nt	nt	-3.5
COC(=O)c1ccc(C2C(C#N)=C(N)Oc3cc(O)ccc32)cc1 (configuration not stated)	nt	nt	nt	-23.3
COc1ccc(-c2noc(CCCc3ccccc3)n2)cc1OC	-4.6	-4.2	0.2	26.1*
Cc1cc(/C=C2\SC(=S)N(Cc3ccco3)C2=O)c(C)n1-c1cccnc1	-163.2	-32.3	-1.7	21.0*
CC1CCN(c2nc3ccccc3nc2C(C#N)C(=O)NC2CCCCC2)CC1 (configuration not stated)	14.4	28.2	nt	49.7*
O=S(=O)(Nc1ccncc1)c1cc(Cl)c(Cl)cc1Cl	nt	nt	nt	-3.3
COC(=O)C1CCN(C(=O)COC(=O)c2oc3ccc(OC)cc3c2C)CC1	nt	nt	nt	6.0
Cc1ccc(CNC(=O)C2CCC(CNc3nc(=S)[nH]c4ccccc34)CC2)cc1 (configuration not stated)	-2.9	-3.8	18.3	27.2*
COc1cccc2cc(-c3nc4ccccc4[nH]3)c(=O)oc12	nt	nt	nt	-16.5
CCOC(=O)c1c(NC(=S)Nc2ccc(C)cc2)sc2c1CCC2	9.2	5.9	2.6	1.3
CCCc1cc(=O)oc2c(CN(CC)CC)c(O)c(Cl)cc12	128.7*	90.9*	+	24.0*
CCCn1c(=N)c(S(=O)(=O)c2ccc(F)cc2)cc2c(=O)n3cccc(C)c3nc21	nt	nt	nt	144.4*
CC(C)N=c1scc(-c2ccco2)n1/N=C/c1ccc(O)c(O)c1	8.6	21.7	1.1	nt
CCCCc1cc(=O)oc2cc(O)ccc12	86.1*	40.0	115.2*	4.3
CCCCNC(=O)C(C#N)c1nc2ccccc2nc1N1CCCC1 (configuration not stated)	67.3*	12.6	-7.7	34.1*
O=C(c1noc2c1CCCC2)N1CCCC(N2CCN(c3ccccc3F)CC2)C1 (configuration not stated)	nt	nt	nt	1.1
COc1ccc(/C=N/Nc2cc(N3CCCC3)nc(N3CCCC3)n2)cc1	-3.2	1.4	16.1	60.2*
N#Cc1cc(NC(=O)c2ccc(F)cc2)c(=O)n2c1[nH]c1ccccc12	-13.2	-2.8	22.6	25.7*
SMILES	Runt-SMMHC FRET	Runt-CBFb FRET	Hck Nef HTS	RanGTP-Imp inh
O=C(Cc1ccccc1)c1c[nH]c(C(=O)NCCCN2CCOCC2)c1	0.5	-1.0	6.9	0.2
S=C(NCCCN1CCOCC1)N1CCN(c2ccccc2)CC1	nt	nt	nt	3.6
COC(=O)C1=CN(C)C=C(C(=O)OC)C1c1ccccc1Cl	82.8*	5.4	70.4*	86.7*
CCC(C)n1c(=N)c(C#N)cc2c(=O)n3cc(C)ccc3nc21 (configuration not stated)	nt	nt	27.8	4.6
COc1cc(/C=N/NC(=O)c2ccc(Cl)c(S(N)(=O)=O)c2)ccc1OCC(N)=O	-0.6	-0.1	18.8	5.0
N#CC1(NC(=O)COc2ccc(S(=O)(=O)N3CCCC3)cc2[N+](=O)[O-])CCCCC1	nt	nt	nt	-6.1
CC1=CC(c2ccc(Cl)cc2)n2nc(NS(=O)(=O)c3ccc(C)cc3)nc2N1 (configuration not stated)	nt	35.7	5.1	?
CCN(CC(=O)Nc1c(F)cccc1F)C(=O)CNC(=O)c1ccc(C)s1	nt	nt	nt	-2.8
COc1ccc(NC(=O)N2CCCCCC2)cc1OC	nt	nt	nt	1.4
Cc1ccc(C2=C/C(=C/c3cccnc3)C(=O)O2)c(C)c1	-1.7	1.6	1.9	33.8*
Cc1ccc2oc(=O)cc(CN3CC(C)OC(C)C3)c2c1 (configuration not stated)	nt	nt	nt	6.9
NC(N)=Nc1nc(-c2ccccc2)c2ccccc2n1	5.4	1.0	21.3	25.8*
CC1CCCCC1NC(=O)CN1C(=O)c2cccc(N)c2C1=O (configuration not stated)	85.9*	20.8	7.0	-3.7
COc1ccc(Cn2c(/C=C/c3ccccc3)nc3ccccc32)cc1	-4.1	-0.5	3.2	28.2*
N=c1c(C(=O)NCc2ccc3c(c2)OCO3)cc2c(=O)n3ccccc3nc2n1Cc1cccnc1	144.2*	94.7*	10.5	63.1*
c1ccc(Cn2c(-c3cccs3)nc3nc4ccccc4nc32)cc1	65.0*	23.1	1.2	?
CCCCn1c(=NC(=O)c2cccnc2)c(C(=O)OCC)cc2c(=O)n3ccccc3nc21	62.0*	93.1*	12.8	82.0*
NC(=O)N/N=C/c1coc2ccc3ccccc3c2c1=O	-3.7	2.6	32.1	-6.2
CSCCC(=O)N1CC[C@@H](N2CCN(c3ccccc3F)CC2)[C@H](O)C1	nt	nt	nt	-2.9
COc1ccc(CCNC(=O)CC(=O)N/N=C/c2ccc(Br)cc2)cc1OC	nt	nt	nt	-0.1
O=S(=O)(Nc1ccc(-c2nc3cccnc3s2)cc1)c1cccs1	144.8*	90.9*	116.0*	9.5
CC1Cc2cc(S(=O)(=O)N3CCC(C(=O)N4CCN(c5ccccc5F)CC4)CC3)ccc2N1C(=O)C1CC1 (configuration not stated)	nt	nt	nt	-3.1
COc1ccc(C=C2C(=O)OC(C)(C)OC2=O)cc1OC	-4.0	0.6	1.8	1.4
COc1ccccc1N(Cc1cc(=O)[nH]c2ccccc12)C(=O)c1ccc([N+](=O)[O-])cc1	-5.3	0.1	-0.1	-4.4
CCCCN(C)CC(O)Cn1cc(/C=C/C(=O)c2cccs2)c2ccccc21 (configuration not stated)	-61.8	-103.9	-5.0	-26.5
SMILES	Runt-SMMHC FRET	Runt-CBFb FRET	Hck Nef HTS	RanGTP-Imp inh
COc1ccccc1-n1nnnc1SC(C)C(=O)NC1CCCC1 (configuration not stated)	nt	nt	nt	-1.9
CN(Cc1ccccc1F)Cc1cc(=O)oc2cc(O)c(Cl)cc12	nt	nt	nt	66.9*
Cc1ccc(S(=O)(=O)N2CCCC(C(=O)Nc3ccc(C(=O)O)cc3)C2)cc1Cl (configuration not stated)	-2.8	0.0	22.0	3.6
Cc1ccc2nc(NCCCO)nc(-c3ccccc3)c2c1	58.6	28.8	6.0	30.0*
Cc1ccc(C)n1-c1nccc(-c2cccs2)n1	-13.8	11.8	16.7	-6.8
O=C1N/C(=C\c2ccc(O)cc2)C(O)=C1C=NCc1ccccc1	-2.7	1.7	69.3*	-2.2
CCCCN1C(=O)c2cccc3cc(O)cc(c23)C1=O	nt	nt	nt	-30.1
O=c1[nH]c(=O)c2nc(-c3ccc(Cl)cc3)cnc2[nH]1	nt	20.3	5.2	94.0*
COc1ccc(CCNC(=O)CCS(=O)(=O)c2ccc3c(c2)NC(=O)C(C)S3)cc1OC (configuration not stated)	nt	nt	nt	2.9
